In ChEMBL document CHEMBL3352234, “Discovery of furan-2-carbohydrazides as orally active glucagon receptor antagonists” (Bioorg Med Chem Lett, 2014):
Calls of active or inactive are those of the source. No cut-off for these calls is given here.

Columns and labels:
[1] = target: Glucagon-like peptide 1 receptor (Homo sapiens, UniProt P43220); assay: Inhibition of GLP-1R (unknown origin)
Rattus norvegicus [2] = assay: Inhibition of glucagon-induced glucose elevation in rat at 30 mg/kg, po administered 30 mins prior challenge measured up to 6 hrs; type: functional, organism-based; set-up: dose 30 mg/kg
In short: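 Normal rats were dosed orally 30 min before an intravenous glucagon challenge, with blood sampled afterwards for glucose. Values are mean ± SEM, n = 6 per group; Dunnett multiple comparison test.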

[3] = Inhibition of glucagon-induced glucagon receptor-mediated cAMP production in dog hepatocytes after 15 mins by cAMP dynamic2 assay; type: cell-based; details: Canis lupus familiaris, Hepatocyte, 0.25 h
In short: (§1)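 Hepatocytes were suspended in HCM medium, seeded on collagen-coated wells and incubated for 5 h. Compound in DMEM with 20 mM HEPES, 0.1% BSA and 0.5 mM IBMX was preincubated for 15 min at room temperature. Glucagon was then added for 5 min at room temperature. Cells were lysed with 0.5 M HCl for 10 min and neutralized with Tris–HCl pH 8.0. Supernatant cAMP was quantified with the cAMP dynamic2 kit.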

[4] = Oral bioavailability in rat at 1 mg/kg; type: ADME, organism-based; details: in vivo
Rattus norvegicus [5] = assay: Half life in rat at 1 mg/kg, iv; type: ADME, organism-based; set-up: dose 1 mg/kg, route intravenous; details: in vivo
[6] = Half life in rat at 1 mg/kg, po; type: ADME, organism-based; set-up: dose 1 mg/kg, route oral; details: in vivo
Glucagon receptor [7] = target: T1, Glucagon receptor (Rattus norvegicus, UniProt P30082); assay: Inhibition of glucagon-induced glucagon receptor-mediated cAMP production in rat hepatocytes after 15 mins by cAMP dynamic2 assay; type: functional, cell-based, Hepatocyte; in short: as §1
Glucagon receptor [8] = target: Glucagon receptor (Homo sapiens, UniProt P47871); assay: Inhibition of glucagon-induced glucagon receptor-mediated cAMP production in human hepatocytes after 15 mins by cAMP dynamic2 assay; type: functional, cell-based, Hepatocyte; in short: as §1
[9] = Cmax in rat at 1 mg/kg, po; type: ADME, organism-based; set-up: dose 1 mg/kg, route oral; details: in vivo
Rattus norvegicus [10] = assay: Inhibition of glucagon-induced glucose elevation in normal rat at 30 mg/kg, po administered 30 mins prior challenge measured up to 6 hrs
[11] = target: Voltage-gated inwardly rectifying potassium channel KCNH2 (Homo sapiens, UniProt Q12809); assay: Inhibition of human ERG
Rattus norvegicus [12] = assay: Volume of distribution at steady state in rat at 1 mg/kg, iv; type: ADME, organism-based; set-up: dose 1 mg/kg, route intravenous; details: in vivo
[13] = Inhibition of sodium channel site 2 (unknown origin); set-up: species or system Homo sapiens
Glucagon receptor [14] = target: T1, Glucagon receptor; assay: Displacement of [125I]glucagon from glucagon receptor in rat hepatocyte membranes after 30 mins by gamma-counting; type: cell membranes
In short: (§2)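 Rat liver was homogenized in 20 volumes of 50 mM Tris–HCl (pH 7.2) and the membrane pellet collected by two 30,000g spins of 15 min each. Membranes were resuspended in Tris–HCl pH 7.2 with 1 mg/mL BSA and 0.1 mg/mL bacitracin. Incubation was with [125I]glucagon (final 50 pM) at 25 °C for 30 min, then filtration onto PEI-treated GF/C filters and gamma counting. Inhibition is relative to binding without compound, after subtracting nonspecific binding with excess glucagon. Run in duplicate.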

[15] = target: Glucagon receptor (Rattus norvegicus) (UniProt P30082); assay: Displacement of [125I]glucagon from glucagon receptor in rat hepatocyte membranes at 10 uM after 30 mins by gamma-counting; type: cell membranes; in short: as §2
Sequence of Glucagon receptor (Rattus norvegicus) (P30082 whole entry): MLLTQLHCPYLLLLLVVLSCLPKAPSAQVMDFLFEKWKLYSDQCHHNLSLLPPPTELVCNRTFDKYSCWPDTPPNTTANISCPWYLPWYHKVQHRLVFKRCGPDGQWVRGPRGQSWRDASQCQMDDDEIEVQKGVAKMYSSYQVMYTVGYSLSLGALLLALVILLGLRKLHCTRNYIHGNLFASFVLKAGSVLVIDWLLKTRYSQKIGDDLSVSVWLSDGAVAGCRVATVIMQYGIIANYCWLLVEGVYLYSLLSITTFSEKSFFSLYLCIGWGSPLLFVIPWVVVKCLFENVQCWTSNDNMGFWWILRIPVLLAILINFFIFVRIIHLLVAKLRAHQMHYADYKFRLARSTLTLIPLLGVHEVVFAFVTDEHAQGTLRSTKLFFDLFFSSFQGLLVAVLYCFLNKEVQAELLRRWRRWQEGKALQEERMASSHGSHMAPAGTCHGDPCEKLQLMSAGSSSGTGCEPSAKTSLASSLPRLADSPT

T1 sequence (P30082 whole entry): as above
Sequence of Glucagon-like peptide 1 receptor (P43220 whole entry): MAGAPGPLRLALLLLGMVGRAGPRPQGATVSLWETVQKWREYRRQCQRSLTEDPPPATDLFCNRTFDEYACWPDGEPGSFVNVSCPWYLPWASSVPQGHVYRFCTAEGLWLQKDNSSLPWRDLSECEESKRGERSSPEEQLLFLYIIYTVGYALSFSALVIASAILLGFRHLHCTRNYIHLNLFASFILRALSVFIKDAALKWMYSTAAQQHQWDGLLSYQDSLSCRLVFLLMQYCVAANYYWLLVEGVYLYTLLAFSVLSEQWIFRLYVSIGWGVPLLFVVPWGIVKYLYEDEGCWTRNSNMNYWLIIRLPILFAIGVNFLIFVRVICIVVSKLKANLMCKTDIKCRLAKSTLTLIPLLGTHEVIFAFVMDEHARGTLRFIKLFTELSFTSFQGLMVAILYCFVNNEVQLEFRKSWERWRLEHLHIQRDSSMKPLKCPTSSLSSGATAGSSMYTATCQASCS
Sequence of Voltage-gated inwardly rectifying potassium channel KCNH2 (Q12809 whole entry): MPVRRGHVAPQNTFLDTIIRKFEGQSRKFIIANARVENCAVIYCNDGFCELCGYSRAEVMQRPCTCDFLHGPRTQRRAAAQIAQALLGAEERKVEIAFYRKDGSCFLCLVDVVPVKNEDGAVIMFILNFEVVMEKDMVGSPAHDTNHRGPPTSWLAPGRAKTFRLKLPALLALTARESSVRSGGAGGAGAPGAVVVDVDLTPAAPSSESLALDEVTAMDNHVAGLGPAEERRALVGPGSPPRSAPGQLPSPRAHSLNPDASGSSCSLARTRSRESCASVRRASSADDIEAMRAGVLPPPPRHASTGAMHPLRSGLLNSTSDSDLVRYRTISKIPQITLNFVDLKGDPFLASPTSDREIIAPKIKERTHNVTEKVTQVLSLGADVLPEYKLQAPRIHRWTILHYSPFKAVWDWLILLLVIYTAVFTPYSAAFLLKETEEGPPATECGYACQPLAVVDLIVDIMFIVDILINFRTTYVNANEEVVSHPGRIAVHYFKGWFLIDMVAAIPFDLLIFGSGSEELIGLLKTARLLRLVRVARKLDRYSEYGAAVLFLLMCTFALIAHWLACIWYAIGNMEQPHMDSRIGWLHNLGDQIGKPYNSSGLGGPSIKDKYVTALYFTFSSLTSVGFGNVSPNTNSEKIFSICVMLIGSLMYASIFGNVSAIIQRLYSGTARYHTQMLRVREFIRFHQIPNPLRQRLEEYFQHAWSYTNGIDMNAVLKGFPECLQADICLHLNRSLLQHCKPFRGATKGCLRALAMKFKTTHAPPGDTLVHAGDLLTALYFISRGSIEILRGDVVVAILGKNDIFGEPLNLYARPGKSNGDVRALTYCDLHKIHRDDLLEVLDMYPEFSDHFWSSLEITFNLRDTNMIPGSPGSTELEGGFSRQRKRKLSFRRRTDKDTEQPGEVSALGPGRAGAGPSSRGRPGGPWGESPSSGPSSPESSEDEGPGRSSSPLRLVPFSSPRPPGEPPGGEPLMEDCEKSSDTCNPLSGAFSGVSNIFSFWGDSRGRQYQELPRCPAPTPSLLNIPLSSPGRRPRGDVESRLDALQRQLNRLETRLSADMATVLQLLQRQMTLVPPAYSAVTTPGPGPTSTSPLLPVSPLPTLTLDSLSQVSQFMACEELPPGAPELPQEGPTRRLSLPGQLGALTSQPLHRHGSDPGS
Sequence of Glucagon receptor (Homo sapiens, UniProt P47871) (P47871 whole entry): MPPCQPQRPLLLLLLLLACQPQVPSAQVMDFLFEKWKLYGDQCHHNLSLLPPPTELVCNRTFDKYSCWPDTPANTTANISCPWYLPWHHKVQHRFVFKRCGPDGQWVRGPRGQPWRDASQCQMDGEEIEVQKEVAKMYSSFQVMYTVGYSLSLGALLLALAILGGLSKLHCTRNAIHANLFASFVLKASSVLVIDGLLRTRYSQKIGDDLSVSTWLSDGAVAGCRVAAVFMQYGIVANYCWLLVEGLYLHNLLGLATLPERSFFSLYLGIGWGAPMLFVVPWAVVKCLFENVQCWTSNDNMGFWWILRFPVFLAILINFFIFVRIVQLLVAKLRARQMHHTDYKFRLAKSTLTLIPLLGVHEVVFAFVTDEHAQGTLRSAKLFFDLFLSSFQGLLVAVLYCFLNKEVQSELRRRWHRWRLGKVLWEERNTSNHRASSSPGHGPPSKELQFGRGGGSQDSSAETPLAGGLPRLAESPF

| SMILES | IC50 (Glucagon receptor [14]) [nM] | inhibition [15] | also measured |
| --- | --- | --- | --- |
| CCCCCc1ccc(-c2ccoc2C(=O)NNC(=O)c2ccc(O)c([N+](=O)[O-])c2)cc1 | – | – | IC50 [1]: > 1000 nM; inhibition (Rattus norvegicus [2]): Active; IC50 [3]: 183 nM; bioavailability [4]: 37%; t1/2 (Rattus norvegicus [5]): 5.9 h; half-life [6]: 6.1 h; IC50 (Glucagon receptor [7]): 5.3 nM; IC50 (Glucagon receptor [8]): 292 nM; Cmax [9]: 411 ng/mL; inhibition (Rattus norvegicus [10]): Active; IC50 [11]: > 1000 nM; Vdss (Rattus norvegicus [12]): 0.59 L/kg; IC50 [13]: > 1000 nM |
| COc1cc(C(=O)NNC(=O)c2occ(-c3ccccc3)c2-c2ccccc2)ccc1O | 9500 | – | – |
| O=C(NNC(=O)c1occ(-c2ccccc2)c1-c1ccccc1)c1ccc(O)nc1 | 970 | – | – |
| O=C(NNC(=O)c1cc(-c2ccccc2)co1)c1ccoc1 | – | 6% | – |
| O=C(NNC(=O)c1occ(-c2ccccc2)c1-c1ccccc1)c1ccc(O)c(O)c1 | – | 57% | – |
| O=C(NNC(=O)c1occ(-c2ccccc2)c1-c1ccccc1)c1ccccc1 | – | 42% | – |
| O=C(NNC(=O)c1occ(-c2ccccc2)c1-c1ccccc1)c1ccc(O)cc1 | 9500 | 65% | – |
| O=C(O)c1ccc(C(=O)NNC(=O)c2occ(-c3ccccc3)c2-c2ccccc2)cc1 | – | 61% | – |
| O=C(NNC(=O)c1occ(-c2ccccc2)c1-c1ccccc1)c1ccc(O)c([N+](=O)[O-])c1 | 87 | – | – |
| O=C(NNC(=O)c1occ(-c2ccccc2)c1-c1ccccc1)c1ccco1 | – | 50% | – |
| O=C(NNC(=O)c1occ(-c2ccccc2)c1-c1ccccc1)c1cccc(O)c1 | – | 21% | – |
| O=C(NNC(=O)c1occ(-c2ccccc2)c1-c1ccccc1)c1ccc(O)c(F)c1 | 1400 | – | – |
| O=C(NNC(=O)c1occ(-c2ccccc2)c1-c1ccccc1)c1ccc(O)c(Cl)c1 | 430 | – | – |
| O=C(NNC(=O)c1occ(-c2ccccc2)c1-c1ccccc1)c1ccoc1 | – | 73% | – |
| COc1ccc(C(=O)NNC(=O)c2occ(-c3ccccc3)c2-c2ccccc2)cc1 | – | inactive | – |
| O=C(NNC(=O)c1occ(-c2ccccc2)c1-c1ccccc1)c1ccc(O)c(Br)c1 | 270 | – | – |
| O=C(NNC(=O)c1occ(-c2ccccc2)c1-c1ccccc1)c1ccc(O)c(-c2ccccc2)c1 | > 10000 | – | – |
